# Measurements: ChEMBL document CHEMBL1155459, “On-bead screening of a combinatorial fumaric acid derived peptide library yields antiplasmodial cysteine protease inhibitors with unusual peptide sequences” (J Med Chem, 2009)
# Square brackets hold non-standard residues; d marks the D form. Peptide text beside a SMILES is read from it. * marks the point of attachment. Fumaroyl(AlaGlyPheOH) = C[C@H](NC(=O)/C=C/C(=O)*)C(=O)NCC(=O)N[C@@H](Cc1ccccc1)C(=O)O; Chg = N[C@H](C(=O)O)C1CCCCC1; Dap = NC[C@H](N)C(=O)O
# How the values were obtained:
# [1] = Inhibition of Plasmodium falciparum falcipain-2 after 12 hrs by fluorescence spectroscopy-based on-bead assay; set-up: concentration or dose not given beside the values; settings: concentration not given here
# In short: (§1)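 Library members on resin (PEGA, theoretical loading 0.40 mmol/g; added as DMSO suspension, 0.64 mM final inhibitor) preincubated with enzyme 12 h, then Cbz-Phe-Arg-AMC 40 μM added; AMC release followed by fluorescence (ex 380/em 460 nm). Kinetics compared with inhibitor-free amino-PEGA resin.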
# [2] = target: Rhodesain (Trypanosoma brucei rhodesiense) (UniProt Q95PM0); experiment: Inhibition of Trypanosoma brucei rhodesiense rhodesain after 12 hrs by fluorescence spectroscopy-based on-bead assay; set-up: concentration or dose not given beside the values; settings: concentration not given here; in short: as §1
# Rhodesain (Trypanosoma brucei rhodesiense), sequence (Q95PM0 1-450): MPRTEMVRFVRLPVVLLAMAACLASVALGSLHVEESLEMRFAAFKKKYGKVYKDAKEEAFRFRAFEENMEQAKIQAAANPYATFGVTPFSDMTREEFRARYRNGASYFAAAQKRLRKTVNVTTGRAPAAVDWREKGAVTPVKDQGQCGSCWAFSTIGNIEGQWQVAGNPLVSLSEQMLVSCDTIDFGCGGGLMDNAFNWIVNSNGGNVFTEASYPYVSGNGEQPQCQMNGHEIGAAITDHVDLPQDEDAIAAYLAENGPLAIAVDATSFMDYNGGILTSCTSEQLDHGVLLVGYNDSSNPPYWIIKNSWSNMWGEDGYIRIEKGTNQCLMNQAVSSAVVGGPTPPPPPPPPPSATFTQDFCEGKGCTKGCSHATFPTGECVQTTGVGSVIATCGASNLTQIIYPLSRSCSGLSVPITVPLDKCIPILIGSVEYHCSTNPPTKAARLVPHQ
SMILES,inhibition [1],inhibition [2]
"CC(=O)NC[C@H](NC(=O)/C=C/C(=O)N[C@@H](C)C(=O)NCC(=O)N[C@@H](Cc1ccccc1)C(=O)O)C(=O)N[C@@H](Cc1ccccc1)C(=O)N[C@@H](C)C(=O)N[C@H](C(N)=O)C(C)C (HELM PEPTIDE1{[C[C@H](NC(=O)/C=C/C(=O)[*:2])C(=O)NCC(=O)N[C@@H](Cc1ccccc1)C(=O)O].[O=C([C@H](CN[*:3])N[*:1])[*:2]].F.A.V.[am]}|PEPTIDE2{[ac]}$PEPTIDE1,PEPTIDE2,2:R3-1:R2$$$V2.0)",13%,17%
CC(C)[C@H](NC(=O)[C@H](C)NC(=O)[C@@H](NC(=O)[C@H](CCC(N)=O)NC(=O)/C=C/C(=O)N[C@@H](C)C(=O)NCC(=O)N[C@@H](Cc1ccccc1)C(=O)O)c1ccccc1)C(N)=O (HELM PEPTIDE1{[C[C@H](NC(=O)/C=C/C(=O)[*:2])C(=O)NCC(=O)N[C@@H](Cc1ccccc1)C(=O)O].Q.[Phg].A.V.[am]}$$$$V2.0),55%,12%
"CC(=O)NC[C@H](NC(=O)/C=C/C(=O)NCC(=O)NCC(=O)N[C@@H](Cc1ccccc1)C(=O)O)C(=O)N[C@@H](Cc1ccccc1)C(=O)N[C@H](C(=O)N[C@H](C(N)=O)C(C)C)C(C)C (HELM PEPTIDE1{[O=C(/C=C/C(=O)[*:2])NCC(=O)NCC(=O)N[C@@H](Cc1ccccc1)C(=O)O].[O=C([C@H](CN[*:3])N[*:1])[*:2]].F.V.V.[am]}|PEPTIDE2{[ac]}$PEPTIDE1,PEPTIDE2,2:R3-1:R2$$$V2.0)",46%,61%
CC(C)C[C@H](NC(=O)[C@H](Cc1ccccc1)NC(=O)/C=C/C(=O)NCC(=O)NCC(=O)N[C@@H](Cc1ccccc1)C(=O)O)C(=O)N[C@@H](C)C(=O)N[C@H](C(N)=O)C(C)C (HELM PEPTIDE1{[O=C(/C=C/C(=O)[*:2])NCC(=O)NCC(=O)N[C@@H](Cc1ccccc1)C(=O)O].F.L.A.V.[am]}$$$$V2.0),45%,71%
"CC(=O)NC[C@H](NC(=O)/C=C/C(=O)NCC(=O)NCC(=O)N[C@@H](Cc1ccccc1)C(=O)O)C(=O)N[C@H](C(=O)N[C@@H](C)C(=O)N[C@H](C(N)=O)C(C)C)c1ccccc1 (HELM PEPTIDE1{[O=C(/C=C/C(=O)[*:2])NCC(=O)NCC(=O)N[C@@H](Cc1ccccc1)C(=O)O].[O=C([C@H](CN[*:3])N[*:1])[*:2]].[Phg].A.V.[am]}|PEPTIDE2{[ac]}$PEPTIDE1,PEPTIDE2,2:R3-1:R2$$$V2.0)",37%,36%
CC(C)[C@H](NC(=O)[C@H](C)NC(=O)[C@@H](NC(=O)[C@H](Cc1ccccc1)NC(=O)/C=C/C(=O)N[C@@H](C)C(=O)NCC(=O)N[C@@H](Cc1ccccc1)C(=O)O)c1ccccc1)C(N)=O (HELM PEPTIDE1{[C[C@H](NC(=O)/C=C/C(=O)[*:2])C(=O)NCC(=O)N[C@@H](Cc1ccccc1)C(=O)O].F.[Phg].A.V.[am]}$$$$V2.0),34%,47%
CC(C)[C@H](NC(=O)[C@@H](NC(=O)[C@@H](NC(=O)[C@H](CCC(N)=O)NC(=O)/C=C/C(=O)N[C@@H](C)C(=O)NCC(=O)N[C@@H](Cc1ccccc1)C(=O)O)C1CCCCC1)C(C)C)C(N)=O (HELM PEPTIDE1{[C[C@H](NC(=O)/C=C/C(=O)[*:2])C(=O)NCC(=O)N[C@@H](Cc1ccccc1)C(=O)O].Q.[O=C([C@@H](N[*:1])C1CCCCC1)[*:2]].V.V.[am]}$$$$V2.0),47%,43%
CC(C)[C@H](NC(=O)[C@H](C)NC(=O)[C@H](Cc1ccccc1)NC(=O)[C@H](CCC(N)=O)NC(=O)/C=C/C(=O)NCC(=O)NCC(=O)N[C@@H](Cc1ccccc1)C(=O)O)C(N)=O (HELM PEPTIDE1{[O=C(/C=C/C(=O)[*:2])NCC(=O)NCC(=O)N[C@@H](Cc1ccccc1)C(=O)O].Q.F.A.V.[am]}$$$$V2.0),54%,41%
CC(=O)NC[C@H](NC(=O)/C=C/C(=O)N[C@@H](C)C(=O)NCC(=O)N[C@@H](Cc1ccccc1)C(=O)O)C(=O)N[C@H](C(=O)N[C@@H](C)C(=O)N[C@H](C(N)=O)C(C)C)C1CCCCC1 ({Fumaroyl(AlaGlyPheOH)}-[Dap](Ac)[Chg]AV-NH2),35%,29%
CC(C)[C@H](NC(=O)[C@H](C)NC(=O)[C@@H](NC(=O)[C@H](CC(N)=O)NC(=O)/C=C/C(=O)N[C@@H](C)C(=O)NCC(=O)N[C@@H](Cc1ccccc1)C(=O)O)c1ccccc1)C(N)=O (HELM PEPTIDE1{[C[C@H](NC(=O)/C=C/C(=O)[*:2])C(=O)NCC(=O)N[C@@H](Cc1ccccc1)C(=O)O].N.[Phg].A.V.[am]}$$$$V2.0),35%,44%
CC(C)C[C@H](NC(=O)[C@@H](NC(=O)[C@H](C)NC(=O)/C=C/C(=O)N[C@@H](C)C(=O)NCC(=O)N[C@@H](Cc1ccccc1)C(=O)O)C1CCCCC1)C(=O)N[C@H](C(N)=O)C(C)C (HELM PEPTIDE1{[C[C@H](NC(=O)/C=C/C(=O)[*:2])C(=O)NCC(=O)N[C@@H](Cc1ccccc1)C(=O)O].A.[O=C([C@@H](N[*:1])C1CCCCC1)[*:2]].L.V.[am]}$$$$V2.0),43%,59%
CC(C)C[C@H](NC(=O)[C@@H](NC(=O)[C@H](C)NC(=O)/C=C/C(=O)NCC(=O)NCC(=O)N[C@@H](Cc1ccccc1)C(=O)O)c1ccccc1)C(=O)N[C@H](C(N)=O)C(C)C (HELM PEPTIDE1{[O=C(/C=C/C(=O)[*:2])NCC(=O)NCC(=O)N[C@@H](Cc1ccccc1)C(=O)O].A.[Phg].L.V.[am]}$$$$V2.0),53%,54%
CC(C)[C@H](NC(=O)[C@H](C)NC(=O)[C@@H](NC(=O)[C@H](Cc1ccccc1)NC(=O)/C=C/C(=O)NCC(=O)NCC(=O)N[C@@H](Cc1ccccc1)C(=O)O)c1ccccc1)C(N)=O (HELM PEPTIDE1{[O=C(/C=C/C(=O)[*:2])NCC(=O)NCC(=O)N[C@@H](Cc1ccccc1)C(=O)O].F.[Phg].A.V.[am]}$$$$V2.0),62%,51%
CC(C)C[C@H](NC(=O)[C@H](CC(N)=O)NC(=O)/C=C/C(=O)NCC(=O)NCC(=O)N[C@@H](Cc1ccccc1)C(=O)O)C(=O)N[C@H](C(=O)N[C@H](C(N)=O)C(C)C)C(C)C (HELM PEPTIDE1{[O=C(/C=C/C(=O)[*:2])NCC(=O)NCC(=O)N[C@@H](Cc1ccccc1)C(=O)O].N.L.V.V.[am]}$$$$V2.0),48%,52%
CC(C)C[C@H](NC(=O)[C@@H](NC(=O)[C@H](Cc1ccccc1)NC(=O)/C=C/C(=O)N[C@@H](C)C(=O)NCC(=O)N[C@@H](Cc1ccccc1)C(=O)O)C1CCCCC1)C(=O)N[C@H](C(N)=O)C(C)C (HELM PEPTIDE1{[C[C@H](NC(=O)/C=C/C(=O)[*:2])C(=O)NCC(=O)N[C@@H](Cc1ccccc1)C(=O)O].F.[O=C([C@@H](N[*:1])C1CCCCC1)[*:2]].L.V.[am]}$$$$V2.0),56%,49%
CC(C)[C@H](NC(=O)[C@H](C)NC(=O)[C@@H](NC(=O)[C@H](C)NC(=O)/C=C/C(=O)NCC(=O)NCC(=O)N[C@@H](Cc1ccccc1)C(=O)O)c1ccccc1)C(N)=O (HELM PEPTIDE1{[O=C(/C=C/C(=O)[*:2])NCC(=O)NCC(=O)N[C@@H](Cc1ccccc1)C(=O)O].A.[Phg].A.V.[am]}$$$$V2.0),41%,16%
CC[C@H](C)[C@H](NC(=O)[C@H](CC(N)=O)NC(=O)/C=C/C(=O)N[C@@H](C)C(=O)NCC(=O)N[C@@H](Cc1ccccc1)C(=O)O)C(=O)N[C@@H](CC(C)C)C(=O)N[C@H](C(N)=O)C(C)C (HELM PEPTIDE1{[C[C@H](NC(=O)/C=C/C(=O)[*:2])C(=O)NCC(=O)N[C@@H](Cc1ccccc1)C(=O)O].N.I.L.V.[am]}$$$$V2.0),47%,60%
CC(C)C[C@H](NC(=O)[C@H](Cc1ccccc1)NC(=O)[C@H](C)NC(=O)/C=C/C(=O)NCC(=O)NCC(=O)N[C@@H](Cc1ccccc1)C(=O)O)C(=O)N[C@H](C(N)=O)C(C)C (HELM PEPTIDE1{[O=C(/C=C/C(=O)[*:2])NCC(=O)NCC(=O)N[C@@H](Cc1ccccc1)C(=O)O].A.F.L.V.[am]}$$$$V2.0),68%,67%
CC(C)[C@H](NC(=O)[C@H](C)NC(=O)[C@@H](NC(=O)[C@H](C)NC(=O)/C=C/C(=O)N[C@@H](C)C(=O)NCC(=O)N[C@@H](Cc1ccccc1)C(=O)O)C1CCCCC1)C(N)=O (HELM PEPTIDE1{[C[C@H](NC(=O)/C=C/C(=O)[*:2])C(=O)NCC(=O)N[C@@H](Cc1ccccc1)C(=O)O].A.[O=C([C@@H](N[*:1])C1CCCCC1)[*:2]].A.V.[am]}$$$$V2.0),38%,26%
CC(C)C[C@H](NC(=O)[C@@H](NC(=O)[C@H](CCC(N)=O)NC(=O)/C=C/C(=O)N[C@@H](C)C(=O)NCC(=O)N[C@@H](Cc1ccccc1)C(=O)O)C1CCCCC1)C(=O)N[C@H](C(N)=O)C(C)C (HELM PEPTIDE1{[C[C@H](NC(=O)/C=C/C(=O)[*:2])C(=O)NCC(=O)N[C@@H](Cc1ccccc1)C(=O)O].Q.[O=C([C@@H](N[*:1])C1CCCCC1)[*:2]].L.V.[am]}$$$$V2.0),47%,52%
CC[C@H](C)[C@H](NC(=O)[C@H](CCC(N)=O)NC(=O)/C=C/C(=O)NCC(=O)NCC(=O)N[C@@H](Cc1ccccc1)C(=O)O)C(=O)N[C@H](C(=O)N[C@H](C(N)=O)C(C)C)C(C)C (HELM PEPTIDE1{[O=C(/C=C/C(=O)[*:2])NCC(=O)NCC(=O)N[C@@H](Cc1ccccc1)C(=O)O].Q.I.V.V.[am]}$$$$V2.0),30%,37%
CC[C@H](C)[C@H](NC(=O)[C@H](CCC(N)=O)NC(=O)/C=C/C(=O)NCC(=O)NCC(=O)N[C@@H](Cc1ccccc1)C(=O)O)C(=O)N[C@@H](CC(C)C)C(=O)N[C@H](C(N)=O)C(C)C (HELM PEPTIDE1{[O=C(/C=C/C(=O)[*:2])NCC(=O)NCC(=O)N[C@@H](Cc1ccccc1)C(=O)O].Q.I.L.V.[am]}$$$$V2.0),44%,52%
CC(C)[C@H](NC(=O)[C@H](C)NC(=O)[C@@H](NC(=O)[C@H](C)NC(=O)/C=C/C(=O)NCC(=O)NCC(=O)N[C@@H](Cc1ccccc1)C(=O)O)C1CCCCC1)C(N)=O (HELM PEPTIDE1{[O=C(/C=C/C(=O)[*:2])NCC(=O)NCC(=O)N[C@@H](Cc1ccccc1)C(=O)O].A.[O=C([C@@H](N[*:1])C1CCCCC1)[*:2]].A.V.[am]}$$$$V2.0),31%,26%
